EphB4 antag = EphB4-ephrin-B2 interaction antagonists, primary screen, biochemical, TNYL-RAW peptide probe, fluorescence polarization; Ephrin type-B receptor 4 (Homo sapiens), P54760; EphB4 LBD / TNYL-RAW-Alexa532 peptide; inhibition, % at 7 µM; 97,000 tested, 0.15% active; AID 720, 2007;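 active = inhibition above the screen-wide mean inhibition plus 3 SD, cut at about 15% in these data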
PLK1 PBD inh = Plk1 polo box domain binding inhibitors, primary screen, biochemical, fluorescence polarization; Serine/threonine-protein kinase PLK1 (Homo sapiens), P53350; Plk1 PBD phosphopeptide binding; inhibition, %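 (tested at about 20 µM)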; 97,000 tested, 0.13% active; AID 693, 2007; in the data active = inhibition above about 34%, passing the limit was not always enough
PLK1 kinase inh = human PLK1 kinase inhibitors, primary screen, biochemical, TR-FRET; recombinant PLK1 kinase, TR-FRET peptide phosphorylation; AID 619, 2007; 97,000 tested, 0.53% active; inhibition, % at 10 µM; Serine/threonine-protein kinase PLK1 (Homo sapiens), P53350;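 active = inhibition of 50% or more in the single-concentration screen; inactive = inhibition below 50%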
PTPN22 inh 2 = PTPN22 phosphatase inhibitors, primary screen, biochemical, DiFMUP fluorescence, 2 µM | Tyrosine-protein phosphatase non-receptor type 22 (Homo sapiens), Q9Y2R2 | recombinant LYP catalytic domain | inhibition, % at 2 µM | 96,000 tested, 0.21% active;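 active = inhibition at 2 µM at or above a set limit, the screen mean plus 3 SD, cut at about 24% in these data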
Target sequence (Q9Y2R2 whole entry, looked up, the tested form may be a part): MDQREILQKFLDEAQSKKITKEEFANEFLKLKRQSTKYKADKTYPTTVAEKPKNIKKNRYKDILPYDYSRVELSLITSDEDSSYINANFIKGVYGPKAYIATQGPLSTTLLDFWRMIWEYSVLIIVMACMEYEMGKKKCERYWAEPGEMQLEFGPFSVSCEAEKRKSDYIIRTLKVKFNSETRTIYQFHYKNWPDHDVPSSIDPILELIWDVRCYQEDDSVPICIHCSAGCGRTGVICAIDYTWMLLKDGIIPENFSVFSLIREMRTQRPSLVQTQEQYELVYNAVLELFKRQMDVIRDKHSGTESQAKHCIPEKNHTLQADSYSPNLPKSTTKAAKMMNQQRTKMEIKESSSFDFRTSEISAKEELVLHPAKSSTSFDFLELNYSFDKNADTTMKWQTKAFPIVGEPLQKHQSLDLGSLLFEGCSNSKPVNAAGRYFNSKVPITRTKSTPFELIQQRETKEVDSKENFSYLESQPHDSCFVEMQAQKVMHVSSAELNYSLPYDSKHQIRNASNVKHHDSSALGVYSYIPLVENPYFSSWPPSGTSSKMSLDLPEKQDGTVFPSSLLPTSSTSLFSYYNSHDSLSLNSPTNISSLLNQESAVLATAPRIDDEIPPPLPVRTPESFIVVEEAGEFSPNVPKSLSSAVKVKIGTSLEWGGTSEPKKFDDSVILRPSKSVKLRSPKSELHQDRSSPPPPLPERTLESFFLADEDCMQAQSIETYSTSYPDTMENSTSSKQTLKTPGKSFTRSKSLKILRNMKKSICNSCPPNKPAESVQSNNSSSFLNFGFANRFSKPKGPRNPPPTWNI
LYP act = LYP phosphatase activators, primary screen, biochemical, DiFMUP fluorescence, 2 µM; 96,000 tested, 0.11% active; AID 697, 2007; activation, % at 2 µM; recombinant LYP; 0 = plate median, 100 = signal doubled;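 active = activation at 2 µM above a set limit, the mean plus 5 SD, cut at about 37% in these data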
HIV Rev-RRE inh = HIV-1 Rev-RRE binding inhibitors, primary screen, biochemical, FRET, protein-RNA interaction. P05866. Rev peptide-RRE RNA binding. inhibition, % at 8 µM. 97,000 tested, 0.79% active;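 active = inhibition above the screen-wide mean plus 3 SD, cut at about 35% in these data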
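Probe or stimulus: fluorescein-Rev peptide as binding partner; assay system: Cy5-tagged RRE RNA duplex with fluorescein-tagged Rev peptide; timing: 5 min compound–RNA preincubation, then 15 min with peptide, 25 °C; medium: HEPES pH 7.5 buffer with KCl, MgCl2, NaCl and EDTA; signal: fluorescein-to-Cy5 FRET, 480 nm excitation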
Each line names hits and unclear results; the compound was inactive in the other large screens; [ ] = another dose, or the depositor's remark. Sampled rows, rich in hits. Any-hit rate of the full collection: about 2%.

C/C(Cn1nc([N+](=O)[O-])cc1C)=N\NC(=O)c1cccc(Br)c1	none
Cc1csc(NC(=O)CSc2nc(C(C)C)nc3c2c(=O)n(C)c(=O)n3C)n1	PLK1 kinase inh 66.5 (no result: PTPN22 inh 2, LYP act)
CCC1=NN2C(=N)/C(=C\c3ccc(SCc4ccco4)o3)C(=O)N=C2S1	HIV Rev-RRE inh 36.2
CC1CC(C)CN(S(=O)(=O)c2ccc(C(=O)Nc3nnc(-c4cccs4)o3)cc2)C1 (stereo not given)	none
CN(C)c1ccc(/C=C/c2nc3ccccc3s2)cc1	HIV Rev-RRE inh 105.8[fluorescence artefact?]
Cc1nnc(NC(=O)CSc2nc3c(c(=O)n2C)SC(C)C3)s1 (stereo not given)	none
CC1=C(C)/C(=N\OS(=O)(=O)c2ccccc2)C=CC1=O	none
O=C(C1CC1)N1CCN(C(c2ccccc2)c2ccccc2)CC1	none
CCC(=O)Nc1cc(C)c(NC(=O)CCc2ccccc2)cn1	HIV Rev-RRE inh 37.8
Cc1ccc2nc3c(cc(C(N)=S)c(=N)n3CCCOC(C)C)c(=O)n2c1	HIV Rev-RRE inh 59.1
Cc1ccc(C)c(C(=O)n2cnnc2N)c1	PLK1 kinase inh 54.5
CCNc1nc(N)c(C(=O)c2ccc(Cl)s2)s1	PLK1 kinase inh 68.2
CCCn1c2ccccc2c2nc3ccccc3nc21	none
CCCC1=NN2C(=N)/C(=C\c3ccc(SCc4ccco4)o3)C(=O)N=C2S1	HIV Rev-RRE inh 36.1
CCN1CC2=C(OC(N)=C(C#N)C2c2cccs2)/C(=C\c2cccs2)C1 (stereo not given)	none
C=CCn1c(C#N)c(N)sc1=N	EphB4 antag 15.3
CCCOC(=O)Nc1nc2ccccc2o1	HIV Rev-RRE inh 38.2
CCOC(=O)C1CCCN(CCC(=O)Nc2ccc(C)cc2)C1 (stereo not given)	none
O=C(/C=C/c1ccccc1Cl)NCc1ccccc1	EphB4 antag 15.6
CCN1C(=O)c2cccc3c(NC(=O)c4ccc(OC)c(OC)c4)ccc1c23	none
Cc1[nH]c2ccccc2c1SCCN	none
Fc1ccc2c(c1)C1C=CCC1C(c1cc3c(cc1Br)OCO3)N2 (stereo not given)	none
CCCSc1nc2sc3c(c2c(=O)[nH]1)CCN(Cc1ccccc1)C3	HIV Rev-RRE inh 92.4[fluorescence artefact?]
Cc1cc(/C=C(\C#N)C(=O)NCc2cccs2)c(C)n1-c1ccccc1F	none
Cc1ccc(C(=O)CC2(O)C(=O)N(C)c3ccccc32)o1 (stereo not given)	PLK1 kinase inh 63.4 (no result: PTPN22 inh 2, LYP act)
Cc1noc(C)c1C(=O)NCCc1ccc(Cl)cc1	HIV Rev-RRE inh 95.0[fluorescence artefact?]
Cc1nnc(NC(=O)CSc2nccn2C)s1	EphB4 antag 70.7
O=C1CN(C(=O)COC(=O)c2ccccc2NCc2ccco2)c2ccccc2N1	none
c1ccc(-n2ncc3c(N4CCN(CCOc5cccc6ccccc56)CC4)ncnc32)cc1	none
CC(C)c1ccc(C2CC(=O)N3CN(C)CSC3=C2C#N)cc1 (stereo not given)	none
COc1ccc(/C=N/NC(=O)CO/N=C(\C)c2cccs2)cc1	none
Cc1oc(-c2ccc(Cl)cc2)nc1CN1CCC(C(=O)N2CCc3ccccc3C2)CC1	none
N#CC1=C(N)SC(N)=C(C#N)C1c1ccoc1	HIV Rev-RRE inh 85.8[fluorescence artefact?]
CCOC(=O)CSc1nnc(-c2c[nH]c3ccccc23)n1CC	PLK1 kinase inh 67.7 (no result: PTPN22 inh 2, LYP act)
Cc1c(NC(=O)COC(=O)C(c2ccc(Cl)cc2)C(C)C)c(=O)n(-c2ccccc2)n1C (stereo not given)	EphB4 antag 16.9
COc1ccc(N2CC(C(=O)Nc3ncccc3C)CC2=O)cc1 (stereo not given)	none
CCOc1ccc(N2C(=O)c3ccccc3C2=O)cc1	none
COc1ccc(Nc2nnc(SCc3cc(=O)n4ccsc4n3)s2)cc1	HIV Rev-RRE inh 41.8
Cc1[nH]c2ccccc2c1/C=C/c1cc[n+](C)cc1	HIV Rev-RRE inh 138.2[fluorescence artefact?]
Cc1cccc(-n2ccnc2SCC(=O)Nc2nnc(C)s2)c1	none
CCn1c(CSc2nnc3ccccn23)nc2cc(C(=O)O)ccc21	EphB4 antag 27.1[fluorescence artefact?]
CCN1C=C(Cc2ccc(OC)cc2)C2=C(C1)C(c1ccc(OC)cc1)C(C#N)=C(N)O2 (stereo not given)	HIV Rev-RRE inh 40.0
CCNC(=S)NNC(=O)c1cc(-c2cc(C)ccc2C)nc2ccccc12	none
Cc1c(C(=O)Oc2cccc3ccccc23)cnn1-c1ccccc1	none
COc1ccc(Cl)cc1S(=O)(=O)N1CCN=C1C	PLK1 kinase inh 64.2 (no result: PTPN22 inh 2, LYP act)
CCN=c1scc(C)n1/N=C/c1ccsc1	none
COc1ccc2ccccc2c1/C=N\n1c(C)cc(C)c(C(N)=O)c1=O	none
CC(C)c1ccc(C2C(C#N)=C(N)N3C(=C2C#N)Sc2ccccc23)cc1 (stereo not given)	HIV Rev-RRE inh 55.7
O=C(Cn1cnc2ccccc21)Nc1ccc(C(=O)O)cc1	PTPN22 inh 2 32.6
CCOC(=O)C1CCCN(c2c(Nc3cccc(C)c3)c(=O)c2=O)C1 (stereo not given)	PLK1 kinase inh 60.6 (no result: PTPN22 inh 2, LYP act)
N#Cc1ccc(NC(=O)C2CC(c3ccc(F)cc3)=NO2)cc1 (stereo not given)	none
N=C1/C(=C/c2cccs2)C(=O)N=C2SN=C(SCc3ccccc3)N12	none
Cn1c2ccc(Cl)cc2c2nc3ccccc3nc21	PLK1 kinase inh 66.8 (no result: PTPN22 inh 2, LYP act)
C=CCn1c(/N=C/c2ccc(N(C)C)cc2)nc2ccccc21	HIV Rev-RRE inh 49.5
O=C(Nc1ccc2c(c1)OCO2)C1CC(c2ccc(F)cc2)=NO1 (stereo not given)	EphB4 antag 20.1
CCCOc1ccc(OCCOCCN2CCc3ccccc3C2)cc1	none
c1ccc(-c2ccc(C3=Nn4c(nnc4-c4cc(-c5ccccc5)n[nH]4)SC3)cc2)cc1	PTPN22 inh 2 42.2
C(=C/c1ccnc2nc(SC/C=C/c3ccccc3)nn12)/c1ccccc1	PTPN22 inh 2 33.4
CN1CCn2c1nc(N1CCOCC1)nc2=O	PTPN22 inh 2 30.8
CCCC(=O)N1CCN(c2ccc([N+](=O)[O-])c(NC(C)c3ccccc3)c2)CC1 (stereo not given)	none
CCCCN(C)C(=O)c1cn(CC)c2ccc(S(=O)(=O)N(C)C)cc2c1=O	PLK1 kinase inh 59.5 (no result: PTPN22 inh 2, LYP act)
CN(C)c1nccc(Nc2ccccc2)c1C#N	EphB4 antag 15.7
COC(=O)CN1C(=O)C(O)(CC(=O)c2ccc(C)o2)c2ccccc21 (stereo not given)	none
Cc1ccsc1C1C2=C(CCCC2=O)Nc2ncnn21 (stereo not given)	PLK1 kinase inh 61.2
COc1cccc(/C=N/NC(=O)c2ccc(-c3ccccc3)cc2)c1O	PTPN22 inh 2 27.6

High-throughput results from PubChem.
